Source: ChEMBL document CHEMBL4689842, “EUbOPEN Chemogenomics Library wave 1” (2021)

System: HEK-293T
Assay: Multiplex assay against HEK293T;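 as to Population Tubulin-Different-Phenotype (%): share of the cells with healthy nuclei that show this phenotype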
Type: toxicity, cell-based
Conditions: human
Summary of the method: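 Live cells carried four stains from seeding: Hoechst33342, BioTracker Green Microtubule Cytoskeleton Dye, MitoTracker Red and Annexin V Alexa Fluor 680. They were imaged on a CQ1 microscope at 37°C and 5% CO2 after compound addition. Using CellPathfinder machine-learning gating, cells were split into Hoechst high-intensity objects or normal cells, normal cells into healthy, pyknosed or fragmented nuclei, and pyknosed cells into mitotic or apoptotic; tubulin, mitochondrial-mass and membrane-permeability phenotypes are per cents of healthy-nucleus cells.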

[1] = 12 h, 1 µM, compound concentration 1 uM, replicate 1
[2] = 12 h, 1 µM, compound concentration 1 uM, replicate 2
[3] = 12 h, 10 µM, compound concentration 10 uM, replicate 1
[4] = 12 h, 10 µM, compound concentration 10 uM, replicate 2
[5] = 24 h, 1 µM, compound concentration 1 uM, replicate 1
[6] = 24 h, 1 µM, compound concentration 1 uM, replicate 2
[7] = 24 h, 10 µM, compound concentration 10 uM, replicate 1
[8] = 24 h, 10 µM, compound concentration 10 uM, replicate 2
[9] = 48 h, 1 µM, compound concentration 1 uM, replicate 1
[10] = 48 h, 1 µM, compound concentration 1 uM, replicate 2
[11] = 48 h, 10 µM, compound concentration 10 uM, replicate 1
[12] = 48 h, 10 µM, compound concentration 10 uM, replicate 2

## CC(C)NC(=O)N1CC[C@H](NC2=Nc3cc(F)ccc3N(CC(F)F)c3ccc(Cl)cc32)C1
[1]
  Population Apoptotic (%): 42%
  Population Fragmented Nuclei (%): 19%
  Population Healthy Nuclei (%): 34%
  Population Hoechst High Intensity Objects (%): 18%
  Population Membrane Permeable-Phenotype (%): 4%
  Population Mitochondria Different-Phenotype (%): 78%
  Population Mitotic Cells (%): 57%
  Population Normal (%): 81%
  Population Pyknosed Nuclei (%): 46%
  Population Tubulin-Different-Phenotype (%): 34%
  Total Cell Count: 170
[2]
  Population Apoptotic (%): 8%
  Population Fragmented Nuclei (%): 4%
  Population Healthy Nuclei (%): 47%
  Population Hoechst High Intensity Objects (%): 3%
  Population Membrane Permeable-Phenotype (%): 13%
  Population Mitochondria Different-Phenotype (%): 24%
  Population Mitotic Cells (%): 91%
  Population Normal (%): 96%
  Population Pyknosed Nuclei (%): 47%
  Population Tubulin-Different-Phenotype (%): 25%
  Total Cell Count: 304
[3]
  Population Apoptotic (%): 53%
  Population Fragmented Nuclei (%): 24%
  Population Healthy Nuclei (%): 38%
  Population Hoechst High Intensity Objects (%): 22%
  Population Membrane Permeable-Phenotype (%): 4%
  Population Mitochondria Different-Phenotype (%): 91%
  Population Mitotic Cells (%): 46%
  Population Normal (%): 77%
  Population Pyknosed Nuclei (%): 37%
  Population Tubulin-Different-Phenotype (%): 79%
  Total Cell Count: 163
[4]
  Population Apoptotic (%): 20%
  Population Fragmented Nuclei (%): 6%
  Population Healthy Nuclei (%): 53%
  Population Hoechst High Intensity Objects (%): 5%
  Population Membrane Permeable-Phenotype (%): 10%
  Population Mitochondria Different-Phenotype (%): 48%
  Population Mitotic Cells (%): 79%
  Population Normal (%): 94%
  Population Pyknosed Nuclei (%): 40%
  Population Tubulin-Different-Phenotype (%): 57%
  Total Cell Count: 170
[5]
  Population Apoptotic (%): 37%
  Population Fragmented Nuclei (%): 20%
  Population Healthy Nuclei (%): 39%
  Population Hoechst High Intensity Objects (%): 20%
  Population Membrane Permeable-Phenotype (%): 0%
  Population Mitochondria Different-Phenotype (%): 75%
  Population Mitotic Cells (%): 62%
  Population Normal (%): 79%
  Population Pyknosed Nuclei (%): 39%
  Population Tubulin-Different-Phenotype (%): 32%
  Total Cell Count: 178
[6]
  Population Apoptotic (%): 15%
  Population Fragmented Nuclei (%): 4%
  Population Healthy Nuclei (%): 69%
  Population Hoechst High Intensity Objects (%): 3%
  Population Membrane Permeable-Phenotype (%): 8%
  Population Mitochondria Different-Phenotype (%): 13%
  Population Mitotic Cells (%): 84%
  Population Normal (%): 96%
  Population Pyknosed Nuclei (%): 25%
  Population Tubulin-Different-Phenotype (%): 25%
  Total Cell Count: 367
[7]
  Population Apoptotic (%): 58%
  Population Fragmented Nuclei (%): 17%
  Population Healthy Nuclei (%): 32%
  Population Hoechst High Intensity Objects (%): 25%
  Population Membrane Permeable-Phenotype (%): 0%
  Population Mitochondria Different-Phenotype (%): 94%
  Population Mitotic Cells (%): 41%
  Population Normal (%): 74%
  Population Pyknosed Nuclei (%): 50%
  Population Tubulin-Different-Phenotype (%): 69%
  Total Cell Count: 161
[8]
  Population Apoptotic (%): 37%
  Population Fragmented Nuclei (%): 9%
  Population Healthy Nuclei (%): 58%
  Population Hoechst High Intensity Objects (%): 2%
  Population Membrane Permeable-Phenotype (%): 6%
  Population Mitochondria Different-Phenotype (%): 71%
  Population Mitotic Cells (%): 62%
  Population Normal (%): 97%
  Population Pyknosed Nuclei (%): 32%
  Population Tubulin-Different-Phenotype (%): 61%
  Total Cell Count: 169
[9]
  Population Apoptotic (%): 48%
  Population Fragmented Nuclei (%): 22%
  Population Healthy Nuclei (%): 37%
  Population Hoechst High Intensity Objects (%): 21%
  Population Membrane Permeable-Phenotype (%): 0%
  Population Mitochondria Different-Phenotype (%): 32%
  Population Mitotic Cells (%): 51%
  Population Normal (%): 78%
  Population Pyknosed Nuclei (%): 40%
  Population Tubulin-Different-Phenotype (%): 28%
  Total Cell Count: 189
[10]
  Population Apoptotic (%): 17%
  Population Fragmented Nuclei (%): 5%
  Population Healthy Nuclei (%): 84%
  Population Hoechst High Intensity Objects (%): 3%
  Population Membrane Permeable-Phenotype (%): 4%
  Population Mitochondria Different-Phenotype (%): 4%
  Population Mitotic Cells (%): 82%
  Population Normal (%): 96%
  Population Pyknosed Nuclei (%): 10%
  Population Tubulin-Different-Phenotype (%): 25%
  Total Cell Count: 580
[11]
  Population Apoptotic (%): 70%
  Population Fragmented Nuclei (%): 28%
  Population Healthy Nuclei (%): 39%
  Population Hoechst High Intensity Objects (%): 19%
  Population Membrane Permeable-Phenotype (%): 8%
  Population Mitochondria Different-Phenotype (%): 74%
  Population Mitotic Cells (%): 29%
  Population Normal (%): 80%
  Population Pyknosed Nuclei (%): 32%
  Population Tubulin-Different-Phenotype (%): 62%
  Total Cell Count: 181
[12]
  Population Apoptotic (%): 48%
  Population Fragmented Nuclei (%): 8%
  Population Healthy Nuclei (%): 63%
  Population Hoechst High Intensity Objects (%): 2%
  Population Membrane Permeable-Phenotype (%): 5%
  Population Mitochondria Different-Phenotype (%): 46%
  Population Mitotic Cells (%): 51%
  Population Normal (%): 97%
  Population Pyknosed Nuclei (%): 28%
  Population Tubulin-Different-Phenotype (%): 61%
  Total Cell Count: 219
